Measurements from ChEMBL document CHEMBL1157908, “Macrocyclic pyridyl polyoxazoles: selective RNA and DNA G-quadruplex ligands as antitumor agents” (J Med Chem, 2010).

What was measured:
MDA-MB-435 [1] = experiment: Antitumor activity against human MDA-MB-435 cells xenografted in NCR nu/nu mouse at 20 mg/kg, ip administered 3 times a week for 4 weeks measured after 35 days post-implantation relative to control; format: functional; conditions: route intraperitoneal
Summary of the method: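 Female NCR/NU NU mice bearing sc flank MDA-MB-435 xenografts (1.5×10^6 cells), groups matched by tumor volume. Eight mice dosed ip at 20 mg/kg, 3× weekly for four weeks from day 0. Tumor volume (l × w^2)/2 measured by caliper at least twice weekly. % T/C = average treated volume over citrate-control volume.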

Mus musculus [2] = experiment: Toxicity in NCR nu/nu mouse xenografted with human MDA-MB-435 cells assessed as average body weight at 20 mg/kg, ip administered 3 times a week for 4 weeks measured on day 31 (RVb = 23.9 +/- 1 g); format: organism-based; parameters: dose 20 mg/kg, route intraperitoneal; conditions: in vivo, 672 h
[3] = Cytotoxicity against human KBV1 cells expressing MDR1 by MTA assay; format: functional, cell-based; conditions: KB-V1
Summary of the method: (§1)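 MTT microtiter assay. Cells were kept at 37 °C in 5% CO2 in RPMI with 10% heat-inactivated FBS, 2 mM L-glutamine and penicillin/streptomycin. Continuous exposure to a range of drug concentrations for four days, then MTT read-out. Drug-free control included. IC50 from at least two assays, each in six replicate wells.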

[4] = Cytotoxicity against wild type human KB3-1 cells by MTA assay; format: functional, cell-based; conditions: KB 3-1; summary of the method: as §1
MIA PaCa-2 = experiment: Cytotoxicity against human MIAPaCa2 cells; format: functional, cell-based
[5] = Cytotoxicity against human KBH5.0 cells expressing efflux transporter BCRP by MTA assay; format: functional, cell-based; conditions: KBH5.0 cell; summary of the method: as §1
[6] = Cytotoxicity against human RPMI8402 cells by MTA assay; format: functional, cell-based; conditions: RPMI 8402; summary of the method: as §1
Nucleic Acid [7] = experiment: Thermal stabilization of […] poly(rA).poly(rU) duplex RNA assessed as change in transition temperature at 15 uM after 4 hrs by temperature-dependent spectrophotometry in presence of 150 mM K+ ions; format: nucleic-acid assay
Nucleic Acid [8] = experiment: Thermal stabilization of Salmon testes duplex DNA assessed as change in transition temperature at 15 uM after 4 hrs by temperature-dependent spectrophotometry in presence of 150 mM K+ ions; format: nucleic-acid assay; conditions: Salmonidae
Summary of the method: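 Salmon testes duplex DNA at 30 μM base pair with ligand at 15 μM. Buffer 10 mM potassium phosphate pH 7.5 with 132 mM KCl (150 mM K+). DNA preheated at 90 °C for 5 min and cooled slowly over 4 hr. Temperature-dependent absorbance recorded in 1 cm quartz cells.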

Nucleic Acid [9] = experiment: Thermal stabilization of human G-quadruplex d[T2G3(T2AG3)3A] DNA assessed as change in transition temperature at 20 uM after 4 hrs by temperature-dependent spectrophotometry in presence of 150 mM K+ ions; format: nucleic-acid assay
Summary of the method: (§2)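 UV melting in 1 cm quartz cells. Sample held 5 μM strand of hTel DNA 24mer or AurA RNA 22mer, with ligand at 20 μM. Buffer 10 mM potassium phosphate pH 7.5 plus 132 mM KCl (150 mM K+ total). Nucleic acids preheated at 90 °C for 5 min and slowly cooled over 4 hr before use. AurA transition followed at 295 nm.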

Mus musculus [10] = experiment: Toxicity in NCR nu/nu mouse xenografted with human MDA-MB-435 cells assessed as average body weight at an escalating dose of 25 to 42 mg/kg, ip administered on day 10 post-implantation followed by subsequent dose regimen of 3 times a week on alternative days for 3 weeks measured on day 24 (RVb = 22.5 +/- 1.5 g); format: organism-based; parameters: dose 25-42 mg/kg, route intraperitoneal; conditions: in vivo, 504 h
Summary of the method: (§3)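 Female NCR/NU NU mice with sc MDA-MB-435 flank xenografts. Seven mice dosed ip 3× weekly on alternate days, escalating weekly from 25 through 32 to 42 mg/kg. Controls received 150 μl 10 mM citrate. Individual body weights taken at least twice weekly. Average ± standard deviation given for days 17, 24, 31 and 35.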

Mus musculus [11] = experiment: Toxicity in NCR nu/nu mouse xenografted with human MDA-MB-435 cells assessed as average body weight at an escalating dose of 25 to 42 mg/kg, ip administered on day 10 post-implantation followed by subsequent dose regimen of 3 times a week on alternative days for 3 weeks measured on day 35 (RVb = 24.6 +/- 1.3 g); format: organism-based; parameters: dose 25-42 mg/kg, route intraperitoneal; conditions: in vivo, 504 h; summary of the method: as §3
Nucleic Acid [12] = experiment: Thermal stabilization of r[AG4CG2CUG2UCG2AGUG2C] sequence of quadruplex RNA assessed as change in transition temperature at 20 uM after 4 hrs by temperature-dependent spectrophotometry in presence of 150 mM K+ ions; format: nucleic-acid assay; summary of the method: as §2
Mus musculus [13] = experiment: Toxicity in NCR nu/nu mouse xenografted with human MDA-MB-435 cells assessed as average body weight at an escalating dose of 25 to 42 mg/kg, ip administered on day 10 post-implantation followed by subsequent dose regimen of 3 times a week on alternative days for 3 weeks measured on day 31 (RVb = 23.9 +/- 1 g); format: organism-based; parameters: dose 25-42 mg/kg, route intraperitoneal; conditions: in vivo, 504 h; summary of the method: as §3
MDA-MB-435 [14] = experiment: Antitumor activity against human MDA-MB-435 cells xenografted in NCR nu/nu mouse assessed as tumor volume at an escalating dose of 25 to 42 mg/kg, ip administered on day 10 post-implantation followed by subsequent dose regimen of 3 times a week on alternative days for 3 weeks measured after 35 days (RVb = > 1350 mm'3); format: functional; conditions: dose mg/kg 25-42; route intraperitoneal
Summary of the method: (§4)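 Female NCR/NU NU mice, about 9 weeks old. Inoculated sc on the right flank with 1.5×10^6 MDA-MB-435 cells in 0.1 mL RPMI 1640. Groups of seven matched by tumor volume. Given ip 3× weekly on alternate days in escalating weekly doses. Control received 150 μl 10 mM citrate. Tumor volume (l × w^2)/2 measured by microcaliper at least twice weekly. % T/C = treated/control mean volume.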

Mus musculus [15] = experiment: Toxicity in NCR nu/nu mouse xenografted with human MDA-MB-435 cells assessed as average body weight at an escalating dose of 25 to 42 mg/kg, ip administered on day 10 post-implantation followed by subsequent dose regimen of 3 times a week on alternative days for 3 weeks measured on day 17 (RVb = 22 +/- 1.8 g); format: organism-based; parameters: dose 25-42 mg/kg, route intraperitoneal; conditions: in vivo, 504 h; summary of the method: as §3
MDA-MB-435 [16] = experiment: Antitumor activity against human MDA-MB-435 cells xenografted in NCR nu/nu mouse at an escalating dose of 25 to 42 mg/kg, ip administered on day 10 post-implantation followed by subsequent dose regimen of 3 times a week on alternative days for 3 weeks measured after 35 days relative to control; format: functional; conditions: dose mg/kg 25-42; route intraperitoneal; summary of the method: as §4

## CCc1c2c(nc3ccc(OC(=O)N4CCC(N5CCCCC5)CC4)cc13)-c1cc3c(c(=O)n1C2)COC(=O)[C@]3(O)CC [IRINOTECAN]
MDA-MB-435 [1]
  T/C: 6.1%
Mus musculus [2]
  Activity: 18.4 g

## CC(C)[C@@H]1NC(=O)c2coc(n2)-c2coc(n2)-c2coc(n2)[C@H](C(C)C)NC(=O)c2coc(n2)-c2coc(n2)-c2coc1n2 [HEXAOXAZOLE DIVALINE]
[3]
  IC50: 8500 nM
[4]
  IC50: 400 nM
MIA PaCa-2
  IC50: 500 nM
[5]
  IC50: 500 nM
[6]
  IC50: 600 nM

## NCCCOc1cc2nc(c1)-c1nc(co1)-c1nc(co1)C(=O)NCc1cccc(c1)CNC(=O)c1coc(n1)-c1coc-2n1
[3]
  IC50: > 10000 nM
[4]
  IC50: 3000 nM
[5]
  IC50: > 10000 nM
[6]
  IC50: 5000 nM

## O=C1NCc2cccc(c2)CNC(=O)c2coc(n2)-c2coc(n2)-c2cc(OCCCN3C(=O)c4ccccc4C3=O)cc(n2)-c2nc(co2)-c2nc1co2
[3]
  IC50: > 10000 nM
[4]
  IC50: 400 nM
[5]
  IC50: > 10000 nM
[6]
  IC50: 4500 nM

## O=C1NCc2cccc(c2)CNC(=O)c2coc(n2)-c2csc(n2)-c2cccc(n2)-c2nc(co2)-c2nc1co2
[3]
  IC50: > 10000 nM
[4]
  IC50: 260 nM
[5]
  IC50: > 10000 nM
[6]
  IC50: 1000 nM

## O=C1NCc2cc(Br)cc(c2)CNC(=O)c2coc(n2)-c2coc(n2)-c2cc(OCCCN3C(=O)c4ccccc4C3=O)cc(n2)-c2nc(co2)-c2nc1co2
[3]
  IC50: > 10000 nM
[4]
  IC50: 1000 nM
[5]
  IC50: > 10000 nM
[6]
  IC50: 1000 nM

## O=C1NCc2cccc(c2)CNC(=O)c2coc(n2)-c2coc(n2)-c2cccc(n2)-c2nc(co2)-c2nc1co2
[3]
  IC50: 4500 nM
[4]
  IC50: 1200 nM
Nucleic Acid [7]
  deltaT: 0 °C
Nucleic Acid [8]
  deltaT: 0 °C
[5]
  IC50: 1500 nM
Nucleic Acid [9]
  deltaT: 7.5 °C
[6]
  IC50: 1050 nM

## O=C1NCc2cc(CCNC(=O)C(F)(F)F)cc(c2)CNC(=O)c2coc(n2)-c2coc(n2)-c2cccc(n2)-c2nc(co2)-c2nc1co2
[3]
  IC50: > 10000 nM
[4]
  IC50: 70 nM
[5]
  IC50: > 10000 nM
[6]
  IC50: 170 nM

## O=C(NCCc1cc2cc(c1)CNC(=O)c1coc(n1)-c1coc(n1)-c1cc(Br)cc(n1)-c1nc(co1)-c1nc(co1)C(=O)NC2)OCc1ccccc1
[3]
  IC50: > 10000 nM
[4]
  IC50: 600 nM
[5]
  IC50: > 10000 nM
[6]
  IC50: 1000 nM

## O=C(NCCc1cc2cc(c1)CNC(=O)c1coc(n1)-c1coc(n1)-c1cc(OCCCN3C(=O)c4ccccc4C3=O)cc(n1)-c1nc(co1)-c1nc(co1)C(=O)NC2)OCc1ccccc1
[3]
  IC50: > 10000 nM
[4]
  IC50: > 10000 nM
[5]
  IC50: > 10000 nM
[6]
  IC50: > 10000 nM

## O=C1NCCNCCNC(=O)c2coc(n2)-c2coc(n2)-c2cccc(n2)-c2nc(co2)-c2nc1co2
[3]
  IC50: > 10000 nM
[4]
  IC50: 4000 nM
[5]
  IC50: > 10000 nM
[6]
  IC50: > 10000 nM

## CN(C)CCc1cc2cc(c1)CNC(=O)c1coc(n1)-c1coc(n1)-c1cccc(n1)-c1nc(co1)-c1nc(co1)C(=O)NC2
Mus musculus [10]
  Activity: 20.2 g
Mus musculus [11]
  Activity: 21.2 g
[3]
  IC50: > 10000 nM
Nucleic Acid [12]
  deltaT: 37 °C
Mus musculus [13]
  Activity: 20.9 g
[4]
  IC50: 40 nM
MDA-MB-435 [14]
  Activity: <400 mm3
Nucleic Acid [7]
  deltaT: 0.5 °C
Nucleic Acid [8]
  deltaT: 0 °C
[5]
  IC50: 550 nM
Nucleic Acid [9]
  deltaT: 20.5 °C
Mus musculus [15]
  Activity: 19.7 g
[6]
  IC50: 180 nM
MDA-MB-435 [16]
  T/C: 27.7%

## O=C1NCc2cc(Br)cc(c2)CNC(=O)c2coc(n2)-c2coc(n2)-c2cc(Br)cc(n2)-c2nc(co2)-c2nc1co2
[3]
  IC50: > 10000 nM
[4]
  IC50: > 10000 nM
[5]
  IC50: > 10000 nM
[6]
  IC50: > 10000 nM

## O=C1NCc2cccc(c2)CNC(=O)c2coc(n2)-c2csc(n2)-c2cccc(n2)-c2nc(cs2)-c2nc1co2
[3]
  IC50: > 10000 nM
[4]
  IC50: > 10000 nM
Nucleic Acid [7]
  deltaT: 0 °C
Nucleic Acid [8]
  deltaT: 0 °C
[5]
  IC50: > 10000 nM
Nucleic Acid [9]
  deltaT: 0 °C
[6]
  IC50: > 10000 nM

## O=C1NCc2cc(Br)cc(c2)CNC(=O)c2coc(n2)-c2coc(n2)-c2cccc(n2)-c2nc(co2)-c2nc1co2
[3]
  IC50: > 10000 nM
[4]
  IC50: 60 nM
[5]
  IC50: 1000 nM
[6]
  IC50: 300 nM

## O=C1NCc2cccc(c2)CNC(=O)c2coc(n2)-c2coc(n2)-c2cc(Br)cc(n2)-c2nc(co2)-c2nc1co2
[3]
  IC50: 2000 nM
[4]
  IC50: 150 nM
[5]
  IC50: 1000 nM
[6]
  IC50: 300 nM

## NCCc1cc2cc(c1)CNC(=O)c1coc(n1)-c1coc(n1)-c1cccc(n1)-c1nc(co1)-c1nc(co1)C(=O)NC2
[3]
  IC50: > 10000 nM
[4]
  IC50: 30 nM
Nucleic Acid [7]
  deltaT: 0.5 °C
Nucleic Acid [8]
  deltaT: 0 °C
[5]
  IC50: 140 nM
Nucleic Acid [9]
  deltaT: 21 °C
[6]
  IC50: 90 nM

## O=C(NCCc1cc2cc(c1)CNC(=O)c1coc(n1)-c1coc(n1)-c1cccc(n1)-c1nc(co1)-c1nc(co1)C(=O)NC2)OCc1ccccc1
[3]
  IC50: > 10000 nM
[4]
  IC50: 120 nM
[5]
  IC50: > 10000 nM
[6]
  IC50: 120 nM

## O=C1NCc2cccc(n2)CNC(=O)c2coc(n2)-c2coc(n2)-c2cccc(n2)-c2nc(co2)-c2nc1co2
[3]
  IC50: > 5000 nM
[4]
  IC50: > 5000 nM
[5]
  IC50: > 5000 nM
[6]
  IC50: > 5000 nM
